# Laboratory results published in ChEMBL document CHEMBL1153427, “1-Sulfonyl-4-acylpiperazines as selective cannabinoid-1 receptor (CB1R) inverse agonists for the treatment of obesity” (J Med Chem, 2009).
# Assays:
# Cannabinoid receptor 1 [1] = target: T1, Cannabinoid receptor 1 (Homo sapiens, UniProt P21554); assay: Inverse agonist activity at human recombinant CB1R expressed in CHO cells assessed as increase in forskolin-stimulated cAMP level; type: functional, cell-based
# Procedure, shortened: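 Recombinant CB1R-CHO cells were incubated with test compound across a range of concentrations, plus forskolin and the phosphodiesterase inhibitor IBMX. Buffer was Earle's balanced salt solution with 5 mM MgCl₂, 10 mM HEPES pH 7.3 and 1 mg/mL BSA, for 30 min at room temperature, with cAMP read out.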
# Cannabinoid receptor 1 [2] = target: T1, Cannabinoid receptor 1; assay: Displacement of [3H]CP-55940 from human recombinant CB1R expressed in CHO cells; type: cell-based
# Procedure, shortened: (§1)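 Radioligand competition used 0.5 nM [³H]CP55940 with recombinant human CB1R-CHO or CB2R-CHO membranes. Bound and free ligand were separated by filtration, and IC₅₀ came from nonlinear curve fitting.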
# [3] = target: Voltage-gated inwardly rectifying potassium channel KCNH2 (Homo sapiens, UniProt Q12809); assay: Inhibition of human ERG by MK-0499 binding assay
# Cannabinoid receptor 2 = Cannabinoid receptor 2 (Homo sapiens, UniProt P34972); assay: Displacement of [3H]CP-55940 from human recombinant CB2R expressed in CHO cells; type: cell-based; procedure, shortened: as §1
# Sequence of Cannabinoid receptor 2 (P34972 whole entry): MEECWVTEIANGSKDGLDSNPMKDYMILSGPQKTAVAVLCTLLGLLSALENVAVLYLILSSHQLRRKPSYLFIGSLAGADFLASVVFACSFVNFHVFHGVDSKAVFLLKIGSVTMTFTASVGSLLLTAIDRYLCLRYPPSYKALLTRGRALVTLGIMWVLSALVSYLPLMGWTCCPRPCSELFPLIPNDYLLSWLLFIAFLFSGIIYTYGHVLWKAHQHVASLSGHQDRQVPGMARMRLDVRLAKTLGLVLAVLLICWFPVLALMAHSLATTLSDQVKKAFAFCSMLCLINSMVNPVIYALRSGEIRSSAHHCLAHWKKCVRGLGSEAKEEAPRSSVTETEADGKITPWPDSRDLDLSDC
# T1 sequence (P21554 whole entry): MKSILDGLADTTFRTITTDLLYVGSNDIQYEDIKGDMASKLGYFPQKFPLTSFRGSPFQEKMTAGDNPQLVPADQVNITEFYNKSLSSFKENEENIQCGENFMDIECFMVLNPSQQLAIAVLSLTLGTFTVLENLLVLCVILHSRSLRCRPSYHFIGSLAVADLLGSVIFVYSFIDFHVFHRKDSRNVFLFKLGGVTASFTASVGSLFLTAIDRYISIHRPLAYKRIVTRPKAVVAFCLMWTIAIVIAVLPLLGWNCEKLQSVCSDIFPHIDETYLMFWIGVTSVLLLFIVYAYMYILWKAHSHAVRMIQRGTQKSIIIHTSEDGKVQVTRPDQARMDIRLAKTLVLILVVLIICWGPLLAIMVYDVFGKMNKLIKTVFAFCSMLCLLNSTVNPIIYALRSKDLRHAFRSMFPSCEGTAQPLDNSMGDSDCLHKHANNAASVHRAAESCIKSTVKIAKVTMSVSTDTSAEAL
# Sequence of Voltage-gated inwardly rectifying potassium channel KCNH2 (Q12809 whole entry): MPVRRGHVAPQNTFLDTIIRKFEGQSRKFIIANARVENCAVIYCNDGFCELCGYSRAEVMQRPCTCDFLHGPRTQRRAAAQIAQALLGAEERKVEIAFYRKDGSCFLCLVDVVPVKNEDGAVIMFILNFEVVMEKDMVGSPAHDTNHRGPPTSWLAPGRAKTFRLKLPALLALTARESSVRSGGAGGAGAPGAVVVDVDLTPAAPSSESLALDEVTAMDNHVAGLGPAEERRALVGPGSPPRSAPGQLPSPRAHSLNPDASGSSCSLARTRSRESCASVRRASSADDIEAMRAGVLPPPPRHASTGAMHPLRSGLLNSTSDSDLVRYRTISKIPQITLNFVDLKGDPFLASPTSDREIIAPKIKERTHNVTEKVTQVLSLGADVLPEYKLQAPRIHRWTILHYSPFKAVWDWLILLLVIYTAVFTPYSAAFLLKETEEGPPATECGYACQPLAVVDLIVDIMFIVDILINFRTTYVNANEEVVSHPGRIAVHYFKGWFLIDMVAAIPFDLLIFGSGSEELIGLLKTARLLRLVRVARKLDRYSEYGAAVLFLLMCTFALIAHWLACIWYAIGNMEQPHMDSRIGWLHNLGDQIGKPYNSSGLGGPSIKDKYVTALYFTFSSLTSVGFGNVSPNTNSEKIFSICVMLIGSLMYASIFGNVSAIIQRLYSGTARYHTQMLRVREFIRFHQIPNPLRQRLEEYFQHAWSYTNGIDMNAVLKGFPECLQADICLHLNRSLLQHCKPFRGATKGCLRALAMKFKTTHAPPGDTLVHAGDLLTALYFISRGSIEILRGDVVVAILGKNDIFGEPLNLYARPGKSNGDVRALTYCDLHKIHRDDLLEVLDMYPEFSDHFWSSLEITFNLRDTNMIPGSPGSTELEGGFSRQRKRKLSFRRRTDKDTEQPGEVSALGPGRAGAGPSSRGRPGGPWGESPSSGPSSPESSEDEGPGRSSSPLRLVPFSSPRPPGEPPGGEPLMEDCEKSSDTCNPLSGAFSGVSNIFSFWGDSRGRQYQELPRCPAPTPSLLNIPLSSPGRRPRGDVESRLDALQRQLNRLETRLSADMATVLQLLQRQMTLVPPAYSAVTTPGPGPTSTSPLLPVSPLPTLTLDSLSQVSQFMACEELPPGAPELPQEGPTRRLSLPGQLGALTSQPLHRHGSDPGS
SMILES,EC50 (Cannabinoid receptor 1 [1]) [nM],IC50 (Cannabinoid receptor 1 [2]) [nM],IC50 [3] [nM],IC50 (Cannabinoid receptor 2) [nM]
CC1CN(C(=O)C2CCCCC2)CCN1S(=O)(=O)c1cccc2ccccc12 (configuration not stated),180,4700,,
O=C(C1CCCCC1)N1CCN(S(=O)(=O)c2cccc3ccccc23)CC1C(F)(F)F (configuration not stated),2.5,290,,
O=C(Cc1ccccc1)N1CCN(S(=O)(=O)c2cc(Cl)cc(Cl)c2)CC1,2,800,,
O=C([C@@H]1C[C@H]1c1ccc(C(F)(F)F)cc1)N1CCN(S(=O)(=O)c2cc(CCO)cc(C(F)(F)F)c2)CC1,,4,900,> 10000
CC(C)(O)c1cc(C(F)(F)F)cc(S(=O)(=O)N2CCN(C(=O)[C@@H]3C[C@H]3c3ccc(C(F)(F)F)cc3)CC2)c1,,8,,> 10000
O=C(C1CCCCC1)N1CCN(S(=O)(=O)c2cccc(-c3ccccc3)c2)CC1,6,200,,> 10000
COc1cc(C(F)(F)F)cc(S(=O)(=O)N2CCN(C(=O)[C@@H]3C[C@H]3c3ccc(C(F)(F)F)cc3)CC2)c1,,0.5,,
C[C@@H]1CN(S(=O)(=O)c2cccc3ccccc23)C[C@H](C)N1C(=O)C1CCCCC1,8,2800,,
O=C(Cc1ccc(C(F)(F)F)cc1)N1CCN(S(=O)(=O)c2cc(Cl)cc(Cl)c2)CC1,0.5,16,,
O=C(Cc1ccccc1C(F)(F)F)N1CCN(S(=O)(=O)c2cc(Cl)cc(Cl)c2)CC1,2.2,470,,
N#Cc1ccc(CC(=O)N2CCN(S(=O)(=O)c3cc(Cl)cc(Cl)c3)CC2)cc1,0.5,,,
O=C(C1CC1)N1CCN(S(=O)(=O)c2cc(Cl)c(Cl)cc2Cl)CC1,1500,9700,,
O=C([C@@H]1C[C@H]1c1ccc(C(F)(F)F)cc1)N1CCN(S(=O)(=O)c2cc(-c3cn[nH]c3)cc(C(F)(F)F)c2)CC1,,9,,> 10000
O=C([C@@H]1C[C@H]1c1ccc(C(F)(F)F)cc1)N1CCN(S(=O)(=O)c2cc(C(F)(F)F)cc(C(F)(F)CO)c2)CC1,,5,,> 10000
O=C([C@@H]1C[C@H]1c1ccc(C(F)(F)F)cc1)N1CCN(S(=O)(=O)c2cc(-c3noc(=O)[nH]3)cc(C(F)(F)F)c2)CC1,,200,,> 10000
O=C(c1ccccc1)N1CCN(S(=O)(=O)c2cc(C(F)(F)F)cc(C(F)(F)F)c2)CC1,> 10000,> 10000,,

SMILES,EC50 (Cannabinoid receptor 1 [1]) [nM],IC50 (Cannabinoid receptor 1 [2]) [nM],IC50 [3] [nM],IC50 (Cannabinoid receptor 2) [nM]
O=C(Cc1ccc(C(F)(F)F)cc1)N1CC(NS(=O)(=O)c2cc(C(F)(F)F)cc(C(F)(F)F)c2)C1,> 10000,> 10000,,
O=C([C@@H]1C[C@H]1c1ccc(C(F)(F)F)cc1)N1CCN(S(=O)(=O)c2cc(O)cc(C(F)(F)F)c2)CC1,,6,,
CC1CN(S(=O)(=O)c2cccc3ccccc23)CCN1C(=O)C1CCCCC1 (configuration not stated),7,310,,
CC(C)(C(=O)N1CCN(S(=O)(=O)c2cc(Cl)cc(Cl)c2)CC1)c1ccccc1,2.8,230,,
Cc1cc(C)cc(S(=O)(=O)N2CCN(C(=O)C3CCCCC3)CC2)c1,1.1,400,,> 10000
O=C(Cc1ccc(C(F)(F)F)cc1)NC1CN(S(=O)(=O)c2cc(C(F)(F)F)cc(C(F)(F)F)c2)C1,> 10000,> 10000,,
O=C(C1CCCCC1)N1CCN(S(=O)(=O)c2cccc3ccccc23)CC1,0.6,95,,> 10000
CC(C)Oc1cc(C(F)(F)F)cc(S(=O)(=O)N2CCN(C(=O)[C@@H]3C[C@H]3c3ccc(C(F)(F)F)cc3)CC2)c1,,0.3,,
O=C(C1CCCCC1)N1CCN(S(=O)(=O)c2cccc3ccccc23)CC1c1ccccc1 (configuration not stated),600,9000,,
CC1(C)CN(S(=O)(=O)c2cccc3ccccc23)CCN1C(=O)C1CCCCC1,0.6,700,,
O=C([C@@H]1C[C@H]1c1ccc(C(F)(F)F)cc1)N1CCN(S(=O)(=O)c2cc(-c3c[nH]nn3)cc(C(F)(F)F)c2)CC1,,3,,> 10000
O=C1CSC(c2cc(C(F)(F)F)cc(S(=O)(=O)N3CCN(C(=O)[C@@H]4C[C@H]4c4ccc(C(F)(F)F)cc4)CC3)c2)=N1,,10,,> 10000
CC(C(=O)N1CCN(S(=O)(=O)c2cc(Cl)cc(Cl)c2)CC1)c1ccccc1 (racemic),0.3,220,,
CC(C(=O)N1CCN(S(=O)(=O)c2cc(Cl)cc(Cl)c2)CC1)c1ccc(C(F)(F)F)cc1 (stereo in doubt; 20a),1.5,20,,
CC(C(=O)N1CCN(S(=O)(=O)c2cc(Cl)cc(Cl)c2)CC1)c1ccc(C(F)(F)F)cc1 (stereo in doubt; 20b),11,400,,
